The results in this text go back to ChEMBL document CHEMBL4270638, “Sulfonyl-containing phenyl-pyrrolyl pentane analogues: Novel non-secosteroidal vitamin D receptor modulators with favorable physicochemical properties, pharmacokinetic properties and anti-tumor activity” (Eur J Med Chem, 2018).

The target in data set [1] is T1, Retinoic acid receptor RXR-alpha/Vitamin D3 receptor (Homo sapiens, UniProt P11473+P19793).
T1 sequence (P11473 whole entry): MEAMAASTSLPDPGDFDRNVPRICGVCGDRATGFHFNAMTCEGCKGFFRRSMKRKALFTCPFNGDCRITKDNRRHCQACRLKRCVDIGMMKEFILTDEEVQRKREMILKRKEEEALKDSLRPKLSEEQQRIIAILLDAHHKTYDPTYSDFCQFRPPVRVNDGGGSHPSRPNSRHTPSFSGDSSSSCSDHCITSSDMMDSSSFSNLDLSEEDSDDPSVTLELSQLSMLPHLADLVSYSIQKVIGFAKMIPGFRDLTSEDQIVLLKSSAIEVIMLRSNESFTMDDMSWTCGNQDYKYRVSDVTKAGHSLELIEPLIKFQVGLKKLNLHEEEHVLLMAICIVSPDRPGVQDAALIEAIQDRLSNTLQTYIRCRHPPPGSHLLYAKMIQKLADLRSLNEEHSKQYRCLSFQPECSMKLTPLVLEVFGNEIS
T1 sequence (P19793 whole entry): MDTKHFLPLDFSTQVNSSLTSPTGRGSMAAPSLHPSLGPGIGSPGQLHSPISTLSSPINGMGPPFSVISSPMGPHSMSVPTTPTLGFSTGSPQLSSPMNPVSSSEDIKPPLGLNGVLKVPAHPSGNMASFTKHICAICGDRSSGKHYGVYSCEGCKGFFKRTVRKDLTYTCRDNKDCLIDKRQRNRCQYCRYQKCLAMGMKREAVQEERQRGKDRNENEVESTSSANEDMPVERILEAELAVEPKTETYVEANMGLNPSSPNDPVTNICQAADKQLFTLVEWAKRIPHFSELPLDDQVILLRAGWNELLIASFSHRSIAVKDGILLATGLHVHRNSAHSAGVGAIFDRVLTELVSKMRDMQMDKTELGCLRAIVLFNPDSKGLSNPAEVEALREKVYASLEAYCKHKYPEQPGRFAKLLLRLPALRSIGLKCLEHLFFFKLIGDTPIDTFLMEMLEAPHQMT
As to the kind of experiment: Transactivation of recombinant human VDR/RXRalpha expressed in HEK293 cells after 24 hrs by Dual-luciferase reporter gene assay. It is filed as cell-based.

Data set [2] in a line: Mean residence time in Sprague-Dawley rat at 20 mg/kg, ip by HPLC method. It is filed as ADME, organism-based. To be noted: in vivo. A digest of the protocol: (§1)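 Male Sprague-Dawley rats, 180–220 g, n = 3 per group. Dosed iv at 5 mg/kg or ip at 20 mg/kg in ethanol/EL/saline (1:1:18). Plasma sampled at 0, 0.083, 0.167, 0.25, 0.5, 1, 2, 4, 8, 12 and 24 h and centrifuged 12000 rpm for 10 min. Plasma drug measured by HPLC; parameters by PK modelling; mean ± SD.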

For another data set, the system named is BXPC-3. As to the kind of experiment: Antiproliferative activity against human BxPC3 cells after 24 hrs by MTT assay. The format is functional, cell-based. The following applies: BXPC-3, 24 h. (Tetrazolium assays rely on reduction of a dye to a coloured formazan, in cell work by metabolically active cells.)
Data set [3] is described as follows: Half life in Sprague-Dawley rat at 5 mg/kg, iv by HPLC method. To be noted: in vivo. It is filed as ADME, organism-based. A digest of the protocol:
as §1

Data set [4] relates to MCF7. Put plainly: Cell cycle arrest in human MCF7 cells expressing scrambled siRNA assessed as accumulation at G2/M phase at 1 uM after 24 hrs by propidium iodide staining based flow cytometry (reference value: 19.6%). The format is functional. (Flow cytometry measures light scatter and fluorescence of single cells or particles in a stream.)
Data set [5] is described as follows: AUC in Sprague-Dawley rat at 5 mg/kg, iv by HPLC method. It is filed as ADME, organism-based. The following applies: in vivo. A digest of the protocol: as §1
The nature of data set [6]: Clearance in Sprague-Dawley rat at 5 mg/kg, iv by HPLC method. The format is ADME, organism-based. The following applies: in vivo. Put shortly: as §1
In data set [7] the test system is MCF7. As to the kind of experiment: Induction of apoptosis in human MCF7 cells expressing VDR siRNA assessed as live cells at 1 uM after 24 hrs by Annexin-V-FITC/propidium iodide staining based flow cytometry (reference value: 98.35%). It is filed as functional.
Data set [8] has as its system MCF7. As to the kind of experiment: Induction of apoptosis in human MCF7 cells expressing VDR siRNA assessed as late apoptotic cells at 1 uM after 24 hrs by Annexin-V-FITC/propidium iodide staining based flow cytometry (reference value: 1.01%). It is filed as functional.
Data set [9] concerns MCF7. As to the kind of experiment: Antitumor activity against human MCF7 cells xenografted in Balb/c nude mouse assessed as increase in p27 expression at 10 mg/kg, ip administered three times a week for three weeks starting from day 7 after tumor cell inoculation by immunohistochemical analysis. It is filed as functional, organism-based. In general terms: Xenograft models place foreign cells or tissue in a host animal.

The nature of data set [10]: Solubility of the compound in water at pH 7.4 by HPLC method. It is filed as physicochemical. A digest of the protocol: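 Aqueous solubility measured at pH 7.4, with samples quantified by HPLC.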
Data set [11] has as its system MCF7. As to the kind of experiment: Antitumor activity against human MCF7 cells xenografted in Balb/c nude mouse assessed as increase in p21 expression at 10 mg/kg, ip administered three times a week for three weeks starting from day 7 after tumor cell inoculation by immunohistochemical analysis. The format is functional, organism-based.
Data set [12] is described as follows: Half life in Sprague-Dawley rat at 20 mg/kg, ip by HPLC method. To be noted: in vivo. The format is ADME, organism-based. A digest of the protocol:
as §1

Data set [13] has as its system MCF7. Put plainly: Cell cycle arrest in human MCF7 cells expressing VDR siRNA assessed as accumulation at G2/M phase at 1 uM after 24 hrs by propidium iodide staining based flow cytometry (reference value: 17.57%). The format is functional.
In data set [14] the test system is MCF7. Put plainly: Antitumor activity against human MCF7 cells xenografted in Balb/c nude mouse assessed as reduction in tumor growth at 10 mg/kg, ip administered three times a week for three weeks starting from day 7 after tumor cell inoculation. It is filed as functional, organism-based. Put shortly: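 […] BALB/c-nu mice, 10 weeks old. 1×10^7 MCF-7 cells injected into the left fourth mammary fat pad; dosing began at about 50 mm3 tumour volume (day 7), n = 5 per group. Dosed ip at 10 mg/kg in ethanol/EL/saline 1:1:18, three times weekly for three weeks. Tumour volume by calipers = length × width² × 0.5; tumour weight and body weight recorded.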

The structures appear in SMILES notation. Converted amounts (≈) assume the structure as drawn. The source made the active and inactive calls. No cut-off for these calls is given here.

For `CCN(CC)CCNC(=O)c1cc(C(CC)(CC)c2ccc(OCS(=O)(=O)c3ccccc3)c(C)c2)cn1CC`, the EC50 (in general, the concentration giving half of the maximal effect) in data set [1] is 38.2 nM. In addition, the MRT (usually the average time that molecules of a dose stay in the body) in data set [2] came out at 11.9 h. Moreover, the IC50 (in general, the concentration needed to halve the response being measured) in the data set on BXPC-3 was 4690 nM. For the same compound, the half-life (usually the time in which the quantity being followed falls by half) in data set [3] was 6.6 h; in [12] it was 7.65 h. In addition, the Activity was found to be 13.22% with MCF7 [4], 97.48% in the data set on MCF7 [7], 1.57% with MCF7 [8] and 19.02% in the data set on MCF7 [13]. The AUC – broadly, the area under the concentration-time curve, a measure of exposure – in data set [5] is 7470 ng·h/mL. In addition, the clearance (commonly a measure of how efficiently the substance is removed, as volume per time) in data set [6] was 11.2 mL/min. Besides, the result with MCF7 [9], in the data set on MCF7 [11] and in the data set on MCF7 [14] was Active. The concentration in solution in [10] (solubility) was 85.3 µg/mL (≈ 150 µM).
Take `CCN(CC)CCNC(=O)c1ccc(C(CC)(CC)c2ccc(OCSC)c(C)c2)n1CC`: the EC50 in [1] is 6.41 nM. The MRT in data set [2] worked out at 15.7 h. This compound had an IC50 with BXPC-3 of 5130 nM. Besides, the half-life in data set [3] is 4.72 h; in [12], 10.8 h. Further, the Activity in the data set with MCF7 [4] is listed as 15.96%; with MCF7 [7], 97.35%; in the data set with MCF7 [8] it was 1.67%; with MCF7 [13], 16.01%. Also, in data set [5], the AUC amounted to 11800 ng·h/mL. Moreover, the clearance in [6] was 7 mL/min. The result with MCF7 [9], in the data set on MCF7 [11] and in the data set on MCF7 [14] was Active. In addition, the solubility (in general, the concentration that dissolves in the medium under given conditions) in data set [10] turned out to be 74.6 µg/mL (≈ 157 µM).
